Laboratory results: ChEMBL document CHEMBL3758168, “Hybrid triazoles: Design and synthesis as potential dual inhibitor of growth and efflux inhibition in tuberculosis” (Eur J Med Chem, 2016)
In brackets after ≈: the same amount, converted by molar mass.

Key:
[1] = system: Mycolicibacterium smegmatis; test: Anti-tubercular activity against Mycobacterium smegmatis MC2 155 ATCC 700084 after 3 days by microdilution method; assay type: functional; details: MC2 155 ATCC 700084, 72 h
Summary of the method: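 M. smegmatis mc2155 grown in MB7H9 + 10% OADC at 37 °C with shaking to OD600 0.8. Inoculum set to 0.5 McFarland, diluted 1:100, and mixed 1:1 with two-fold serial dilutions in MB7H9. Plates incubated 3 days at 37 °C with growth and sterility controls. MIC taken as the lowest concentration with no visible growth.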

[2] = Cytotoxicity against human MDM assessed as cell viability after 3 days by Alamar blue dye-based fluorocytometric analysis relative to control; details: 72 h
[3] = system: Mycobacterium tuberculosis; test: Anti-tubercular activity against Mycobacterium tuberculosis H37Rv ATCC 27294T after 7 days by mircodilution method; assay type: functional; details: 168 h
Summary of the method: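 H37Rv grown static in MB7H9 + 10% OADC at 37 °C to OD600 0.8, then diluted to about 10^5 cells/ml. Mixed 1:1 with two-fold serial dilutions in MB7H9/OADC and incubated 7 days at 37 °C. MTT added to final 2.5% and plates incubated overnight. MIC is the lowest concentration with no colour change. Run in triplicate.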

Row | SMILES | MIC [1] [µg/mL] | IC50 [2] [µg/mL] | MIC [3] [µg/mL]
1 | CCOC(=O)CC(=O)CSc1nnc(COc2ccccc2C2=NOC(c3ccc(Cl)cc3Cl)C2)n1NC(C)=O (stereo unspecified) | 512 (≈ 844 µM) | – | –
2 | CCSc1nnc(COc2ccccc2C2=NOC(c3ccc(Cl)cc3Cl)C2)n1NC(=O)CCl (stereo unspecified) | 512 (≈ 947 µM) | – | –
3 | CSc1nnc(COc2ccccc2C2=NOC(c3ccc(Cl)cc3Cl)C2)n1NC(=O)CCl (stereo unspecified) | 32 (≈ 60.7 µM) | 2.7 (≈ 5.12 µM) | –
4 | C/C=C/Sc1nnc(COc2ccccc2C2=NOC(c3ccc(Cl)cc3Cl)C2)n1NC(=O)CCl (stereo unspecified) | > 512 | – | –
5 | C/C=C/Sc1nnc(COc2ccccc2C2=NOC(c3ccc(Cl)cc3Cl)C2)n1NC(C)=O (stereo unspecified) | 512 (≈ 988 µM) | – | –
6 | CCCCSc1nnc(COc2ccccc2C2=NOC(c3ccc(Cl)cc3Cl)C2)n1NC(=O)c1ccccc1 (stereo unspecified) | 64 (≈ 107 µM) | 2.5 (≈ 4.19 µM) | –
7 | C/C=C/Sc1nnc(COc2ccccc2C2=NOC(c3ccc(Cl)cc3Cl)C2)n1NC(=O)c1ccccc1 (stereo unspecified) | 128 (≈ 221 µM) | – | –
8 | Nn1c(S)nnc1COc1ccccc1C1=NOC(c2ccc(Cl)cc2Cl)C1 (stereo unspecified) | 2 (≈ 4.58 µM) | 87.3 (≈ 200 µM) | –
9 | CC(=O)Nn1c(COc2ccccc2C2=NOC(c3ccc(Cl)cc3Cl)C2)nnc1SCC(C)C (stereo unspecified) | > 256 | – | –
10 | O=C(CCl)Nn1c(S)nnc1COc1ccccc1C1=NOC(c2ccc(Cl)cc2Cl)C1 (stereo unspecified) | 16 (≈ 31.2 µM) | 3.2 (≈ 6.24 µM) | –
11 | CCSc1nnc(COc2ccccc2C2=NOC(c3ccc(Cl)cc3Cl)C2)n1NC(=O)c1ccccc1 (stereo unspecified) | 4 (≈ 7.04 µM) | 1.8 (≈ 3.17 µM) | –
12 | CCOC(=O)CSc1nnc(COc2ccccc2C2=NOC(c3ccc(Cl)cc3Cl)C2)n1NC(=O)c1ccccc1 (stereo unspecified) | 64 (≈ 102 µM) | – | –
13 | CSc1nnc(COc2ccccc2C2=NOC(c3ccc(Cl)cc3Cl)C2)n1NC(C)=O (stereo unspecified) | 32 (≈ 65 µM) | 2.7 (≈ 5.48 µM) | –
14 | CC(C)CSc1nnc(COc2ccccc2C2=NOC(c3ccc(Cl)cc3Cl)C2)n1NC(=O)CCl (stereo unspecified) | 1020 (≈ 1800 µM) | – | –
15 | CCCCSc1nnc(COc2ccccc2C2=NOC(c3ccc(Cl)cc3Cl)C2)n1NC(C)=O (stereo unspecified) | 32 (≈ 59.9 µM) | 2.6 (≈ 4.86 µM) | –
16 | CCCCSc1nnc(COc2ccccc2C2=NOC(c3ccc(Cl)cc3Cl)C2)n1NC(=O)CCl (stereo unspecified) | 32 (≈ 56.2 µM) | 2.8 (≈ 4.92 µM) | –
17 | CC(=O)Nn1c(S)nnc1COc1ccccc1C1=NOC(c2ccc(Cl)cc2Cl)C1 (stereo unspecified) | 8 (≈ 16.7 µM) | 1.3 (≈ 2.72 µM) | –
18 | CCOC(=O)CSc1nnc(COc2ccccc2C2=NOC(c3ccc(Cl)cc3Cl)C2)n1NC(C)=O (stereo unspecified) | > 64 | – | –

Row | SMILES | MIC [1] [µg/mL] | IC50 [2] [µg/mL] | MIC [3] [µg/mL]
19 | CSc1nnc(COc2ccccc2C2=NOC(c3ccc(Cl)cc3Cl)C2)n1NC(=O)c1ccccc1 (stereo unspecified) | 32 (≈ 57.7 µM) | 2.2 (≈ 3.97 µM) | –
20 | C=CCSc1nnc(COc2ccccc2C2=NOC(c3ccc(Cl)cc3Cl)C2)n1NC(=O)CCl (stereo unspecified) | 256 (≈ 463 µM) | – | –
21 | O=C(CCl)Nn1c(COc2ccccc2C2=NOC(c3ccc(Cl)cc3Cl)C2)nnc1Sc1ccccc1 (stereo unspecified) | 128 (≈ 217 µM) | – | –
22 | C=CCSc1nnc(COc2ccccc2C2=NOC(c3ccc(Cl)cc3Cl)C2)n1NC(=O)c1ccccc1 (stereo unspecified) | 128 (≈ 221 µM) | – | –
23 | CC(=O)Nn1c(COc2ccccc2C2=NOC(c3ccc(Cl)cc3Cl)C2)nnc1Sc1ccccc1 (stereo unspecified) | > 512 | – | –
24 | C=CCSc1nnc(COc2ccccc2C2=NOC(c3ccc(Cl)cc3Cl)C2)n1NC(C)=O (stereo unspecified) | 256 (≈ 494 µM) | – | –
25 | O=C(Nn1c(S)nnc1COc1ccccc1C1=NOC(c2ccc(Cl)cc2Cl)C1)c1ccccc1 (stereo unspecified) | 32 (≈ 59.2 µM) | 1.7 (≈ 3.15 µM) | –
26 | CCOC(=O)CC(=O)CSc1nnc(COc2ccccc2C2=NOC(c3ccc(Cl)cc3Cl)C2)n1NC(=O)CCl (stereo unspecified) | 128 (≈ 200 µM) | – | –
27 | CCOC(=O)CSc1nnc(COc2ccccc2C2=NOC(c3ccc(Cl)cc3Cl)C2)n1NC(=O)CCl (stereo unspecified) | 128 (≈ 214 µM) | – | –
28 | CCOC(=O)CC(=O)CSc1nnc(COc2ccccc2C2=NOC(c3ccc(Cl)cc3Cl)C2)n1NC(=O)c1ccccc1 (stereo unspecified) | 512 (≈ 766 µM) | – | –
29 | O=C(Nn1c(COc2ccccc2C2=NOC(c3ccc(Cl)cc3Cl)C2)nnc1Sc1ccccc1)c1ccccc1 (stereo unspecified) | 256 (≈ 415 µM) | – | –
30 | CC(C)CSc1nnc(COc2ccccc2C2=NOC(c3ccc(Cl)cc3Cl)C2)n1NC(=O)c1ccccc1 (stereo unspecified) | 512 (≈ 858 µM) | – | –
31 | NCC[C@H](O)C(=O)N[C@@H]1C[C@H](N)[C@@H](O[C@H]2O[C@H](CN)[C@@H](O)[C@H](O)[C@H]2O)[C@H](O)[C@H]1O[C@H]1O[C@H](CO)[C@@H](O)[C@H](N)[C@H]1O [AMIKACIN] | – | – | 2 (≈ 3.42 µM)
32 | CC[n+]1c(-c2ccccc2)c2cc(N)ccc2c2ccc(N)cc21.[Br-] [HOMIDIUM BROMIDE] | – | – | 12.5
33 | NNC(=O)c1ccncc1 [ISONIAZID] | – | – | 0.1 (≈ 0.729 µM)
34 | CC1COc2c(N3CCN(C)CC3)c(F)cc3c(=O)c(C(=O)O)cn1c23 (stereo unspecified) [OFLOXACIN] | – | – | 2 (≈ 5.53 µM)
35 | CO[C@H]1/C=C/O[C@@]2(C)Oc3c(C)c(O)c4c(O)c(c(/C=N/N5CCN(C)CC5)c(O)c4c3C2=O)NC(=O)/C(C)=C\C=C\[C@H](C)[C@H](O)[C@@H](C)[C@@H](O)[C@@H](C)[C@H](OC(C)=O)[C@@H]1C [RIFAMPIN] | – | – | 1 (≈ 1.22 µM)
